# SKKanGAS inh – S. pyogenes SKKanGAS growth inhibitors in kanamycin, primary screen, streptokinase expression inhibitor project, SKKanGAS strain, BacTiter-Glo luminescence; 6 h; 1.3% of 300,000 active; inhibition, % at 7.5 µM;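 active = mean replicate score, as percent of positive control median, at least 50; inconclusive = mean below 50 but one replicate at or above 50; inactive = mean and every replicate below 50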;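 note: strain carries kanamycin resistance gene driven by streptokinase promoter and grows in 40 µg/ml kanamycin; loss of luminescence reflects streptokinase promoter inhibition or plain growth inhibition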
# Rad51 HR inh – human RAD51 strand exchange inhibitors, primary screen, biochemical, fluorescence; AID 1385, 2008; hRad51 DNA strand exchange, fluorescence dequenching; 0.085% of 200,000 active; DNA repair protein RAD51 homolog 1 (Homo sapiens), Q06609; inhibition, % at 10 µM;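 active = inhibition above 40% at the single screening dose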
# Target sequence (Q06609 whole entry, looked up): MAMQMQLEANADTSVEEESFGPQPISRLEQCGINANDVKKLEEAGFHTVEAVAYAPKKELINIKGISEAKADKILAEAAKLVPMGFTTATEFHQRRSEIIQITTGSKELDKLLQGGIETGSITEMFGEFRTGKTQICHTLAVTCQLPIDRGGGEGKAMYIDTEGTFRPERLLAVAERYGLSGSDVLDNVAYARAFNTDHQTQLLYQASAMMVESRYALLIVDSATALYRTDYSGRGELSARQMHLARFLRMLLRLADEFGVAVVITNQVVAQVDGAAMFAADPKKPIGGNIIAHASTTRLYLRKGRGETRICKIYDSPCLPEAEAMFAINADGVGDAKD
#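 Test system: preformed human Rad51 ssDNA filaments; also added: Donor/quencher-labelled 47-bp dsDNA substrate; doses: 10 µM final, single point; times: 37 °C 15-min filament assembly, 30-min compound preincubation, 15-min exchange; detection: FRET fluorescence dequenching, excitation 485 nm, emission 520 nm; read-out basis: Fluorescence-based percent inhibition, control- and blank-normalised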
# WT yeast gro inh – growth inhibition of WT strain, primary screen, mitochondrial fusion inhibitor project, WT and mutant strains, chemical genetic | inhibition, % at 10 µM | 2.1% of 190,000 active | mitochondrial fusion phenotypic screen; in the data active = inhibition above about 58%; tested in S. cerevisiae
# Insulin prom up – insulin promoter activators in MIN6 cells, imaging, high-content screening, mouse beta cells; MIN6 insulin promoter-GFP reporter; hits give high values; z-score at 5 µM; 0.3% of 190,000 active; AID 1625, 2009;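 active = z-score above 3 at 5 µM with at least 500 cells counted in the well; inconclusive = wells under 500 cells, flagged as cytotoxic or low count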
# Cl transport mod – KCC2 cotransporter modulators, thallium flux, primary screen, cell-based, HEK293 KCC2, FluoZin-2 fluorescence, MLSMR; Solute carrier family 12 member 5 (Homo sapiens), Q9H2X9; KCC2 cells, thallium flux FluoZin-2 fluorescence; B-score of Tl+ flux slope (higher = more flux/activation; lower = inhibition) at 10 µM; 2.2% of 190,000 active; AID 1456, 2008;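 active = thallium flux slope and its plate-corrected score both differing from the plate sample mean at a set confidence after two filtering rounds, in either direction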;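 note: slope of fluorescence scaled to starting intensity during 10 to 20 s after thallium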
# Autophagy mod – autophagy modulators in MEF cells, primary screen, imaging, high-content, MEF GFP-LC3 | MEF GFP-LC3 puncta imaging; test concentration mostly 10 µM | calls only at 10 µM (by protocol) | 0.98% of 190,000 active | AID 463193, 2010;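 active = percentage of spot-positive cells more than 3 SD above its plate mean, without a fluorescence outlier flag or 80% toxicity; inconclusive = no clear call, values can overlap the other calls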
# A number is an active result; i = inactive; ? = inconclusive; nt = no result given; + = active, no number. Hits are enriched below; roughly 4.2% of the tested compounds scored in any of these assays.
SMILES,SKKanGAS inh,Rad51 HR inh,WT yeast gro inh,Insulin prom up,Cl transport mod,Autophagy mod
Cc1ccc(NC(=O)c2cc(-c3ccccc3)nn2-c2ccccc2)c(Br)c1,i,i,64.6,i,i,i
O=C(CNCc1ccccc1Cl)Nc1ccccc1N1CCCCC1,i,i,79.6,i,nt,i
CCn1c(C)c(C)c2cc(C(=O)NC3CCCCCC3)ccc21,i,nt,nt,nt,nt,nt
Cc1[nH][nH]c(=O)c1C(c1ccc(-c2ccc(Cl)c(C(=O)O)c2)o1)c1c(C)[nH][nH]c1=O,nt,nt,i,i,i,+
Cc1nc(CNS(=O)(=O)c2ccc3ccccc3c2)cs1,i,i,i,i,i,i
Cc1ccc(NC(=O)c2cc(-c3ccccc3)nn2-c2ccccc2)cc1,i,i,65.5,i,i,i
Cc1cc(C(C)(C)C)ccc1OCCn1ccnc1,i,i,72,i,i,i
O=C(Nc1nc2n(n1)C(c1ccc(Cl)cc1)CC(c1ccc(Cl)cc1)N2)c1ccco1 (centres undefined),55,i,i,i,i,i
COc1cccc(CNCc2cccnc2)c1OCc1ccccc1,i,i,i,i,i,i
CCc1ccc(/C=C/C(=O)c2cc(Br)ccc(=O)c2O)cc1,105.9,i,i,i,8.01,i
Cc1cccc(OCCn2c(=S)[nH]c3ccccc32)c1,i,i,i,i,8.9,i
O=C(CNC(=S)NC(=O)c1cccs1)c1ccccc1,i,nt,i,i,10.7,i
COc1ccc(-c2csc(NC(=O)c3ccccc3Br)c2C(=O)O)cc1,i,nt,nt,nt,nt,nt
O=C(Cc1ccc(Br)cc1)Nc1nc2ccccc2[nH]1,57.0,i,nt,i,i,nt
COc1ccc(CCNC(=S)Nc2cc(C)cc(C)c2)cc1,i,nt,59,nt,nt,i
CCOC(=O)C1CCN(C(=O)Cc2ccc(OC)c(OC)c2)CC1,i,i,72,i,i,i
CCN(CC)c1nc(C(F)(F)F)nc2c1nnn2Cc1ccccc1,57.8,nt,nt,nt,nt,nt
CC(C)(C)c1ccc(-c2cc(-c3ccccc3O)[nH]n2)cc1,104,nt,nt,nt,nt,nt
O=C(O)c1nn(CC(=O)N2CCN(S(=O)(=O)c3ccc(Cl)cc3)CC2)c(=O)c2ccccc12,i,i,nt,i,i,nt
Cc1cccc(OCCCCCn2ccnc2)c1C,i,i,67,i,i,i
CCN(CC)S(=O)(=O)c1cc([N+](=O)[O-])ccc1N=Nc1c(O)[nH]c2ccccc12,i,i,i,nt,i,+
CNC(=S)N(CCc1c(C)[nH]c2ccc(F)cc12)Cc1cccnc1,i,nt,nt,nt,nt,nt
CC(C)CCNC(=O)c1onc(CSc2ccccn2)c1C(=O)NCCC(C)C,i,i,nt,nt,nt,nt
COCCNC(=O)C(OC(=O)c1nsc(Cl)c1Cl)C(C)C (centres undefined),i,i,i,i,i,i
CCN1CCN(c2ncnc3c2c(-c2ccccc2)cn3-c2ccc(F)cc2)CC1,i,i,i,nt,i,+
SMILES,SKKanGAS inh,Rad51 HR inh,WT yeast gro inh,Insulin prom up,Cl transport mod,Autophagy mod
CCOC(=O)c1ccc2c(c1)NCc1cccc(OC)c1O2,i,i,nt,i,i,nt
COc1ccc(/C=C2\CCC(C3CCCC3)C2=O)cc1 (centres undefined),i,nt,nt,nt,nt,nt
Cc1ccccc1C(=O)/C(C#N)=N/Nc1c(C)n(C)n(-c2ccccc2)c1=O,66.0,nt,i,i,i,i
O=C(CN1/C(=C(/O)c2ccccc2)C(=O)c2ccccc2S1(=O)=O)c1ccccc1,i,i,64,nt,i,i
O=C(NCC1CCCO1)C(c1cccs1)N(Cc1ccccc1)C(=O)c1ccc(-c2ccccc2)[nH]1 (centres undefined),i,nt,i,i,i,i
Nc1cccc2c1C(=O)N(CC(=O)NC13CC4CC(CC(C4)C1)C3)C2=O,i,i,i,i,i,i
O=C(NNC(=O)c1cc(-c2ccccc2)nc2ccccc12)Nc1cccc(Cl)c1,?,i,i,i,i,i
CCOC(=O)N1CCN(C(=O)CSCC(=O)N=c2sc3ccccc3n2C)CC1,i,105,i,i,nt,i
CCOC(=O)c1c(C)sc2c1N(C(=O)CCl)c1cc(Cl)ccc1S2,i,i,i,i,i,+
O=C(CN1CCN(c2ccccn2)CC1)N(c1ccccc1)c1ccc2ccccc2c1,nt,nt,63,i,i,i
Cc1ccc(C(=O)/C=C/C(=O)c2ccc(C)cc2)cc1,61.9,i,i,i,i,i
O=C(COC(=O)C1CCN(S(=O)(=O)c2cccs2)CC1)Nc1ccc(F)cc1F,i,i,nt,i,i,nt
C/C(=N\NC(=O)Cc1ccccc1)c1cccs1,i,i,i,i,i,i
CCc1ccccc1NC(=O)C1C(c2ccccc2)C1(Cl)Cl (centres undefined),i,i,80.7,nt,i,i
C=C1C(C(=O)Nc2ccccc2)C1C(=O)Nc1ccccc1 (centres undefined),i,i,nt,i,i,nt
O=C(NCCc1ccc2c(c1)OCCO2)c1ccc(F)cc1,i,i,i,i,i,i
COC(=O)c1cc(C(=O)Cc2ccccc2)c[nH]1,i,i,i,i,i,i
CCC(Oc1ccccc1C)C(=O)N1CCCN(C)CC1 (centres undefined),i,nt,nt,nt,nt,nt
N#C/C(=C\C=C\c1ccccc1[N+](=O)[O-])C(=O)NC1CCCCC1,i,i,i,i,i,i
CCOC(=O)c1c(NC(=O)CN2C(=O)NC(C)(c3ccccc3)C2=O)sc(C)c1C (centres undefined),i,i,i,i,i,+
CC(NC(=O)/C(=C/c1ccc(OC(F)F)cc1)c1ccccc1)c1ccccc1 (centres undefined),i,i,65,i,i,i
CCOC(=O)c1c(C)[nH]c(N=Nc2ccccc2C)c1C,i,i,77.1,i,i,i
O=C(c1ccccc1)c1cc(Cl)ccc1N1C(=O)C=CC1=O,nt,i,85.2,i,i,i
COc1cccc(CC(=O)Nc2ccc3nc(C)sc3c2)c1,i,nt,64,i,i,i
Cn1nnnc1SCC1=C(C(=O)O)N2C(=O)C(NC(=O)Cn3nc(C(F)F)cc3C3CC3)C2SC1 (centres undefined),104,i,i,i,i,+
CC(=O)Nc1ccc(S(=O)(=O)N2CCSC2c2ccc(Cl)cc2)cc1 (centres undefined),i,i,78,i,nt,i
COc1ccccc1CC1S/C(=N/N=C/c2ccco2)NC1=O (centres undefined),i,i,i,i,i,i
O=C(COc1ccccc1Cl)NC(=S)N1CCc2ccccc21,i,i,i,i,37,i
O=C(Nc1nnc(-c2ccccc2Cl)o1)c1nc2ccccc2s1,94.9,i,i,i,nt,i
S=C(Nc1ccccc1Oc1ccccc1)Nc1cccc(Cl)c1Cl,i,i,65,i,31,i

# Screens deposited in PubChem BioAssay by several laboratories.
